# Legend:
# [1] = Inhibition of Plasmodium falciparum recombinant GSK-3 by radiometric protein kinase assay
# Method in brief: (§1)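 His6-tagged recombinant GSK-3 expressed in E. coli (TOP10/pBAD-Thio-TOPO for P. falciparum and T. gondii, arabinose-induced; BL21(DE3)-pRARE2/pET15 for C. parvum, IPTG at 15 °C), Ni-NTA purified. Assayed with 40 μM GS-1 phosphopeptide, 15 μM γ-33P-ATP in pH 7.5 Tris buffer with MgCl2, EGTA, DTT, heparin, BSA; 30 min, 30 °C; P81 paper, phosphoric acid washes, scintillation counting. DMSO controls; dose-response IC50, triplicate points.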
# [2] = Inhibition of pig GSK-3 by radiometric protein kinase assay; parameters: species or system Sus scrofa
# Method in brief: (§2)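 Native affinity-purified porcine GSK-3 in the radiometric assay: 40 μM GS-1 peptide, 15 μM γ-33P-ATP, pH 7.5 Tris/MgCl2/EGTA/DTT/heparin/BSA buffer, 30 min at 30 °C, P81 filter binding and scintillation counting. IC50 from dose-response curves with triplicate points; top concentration 10 or 100 μM.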
# [3] = Inhibition of Toxoplasma gondii recombinant His6-tagged GSK-3 expressed in Escherichia coli using GS-1 peptide as substrate after 30 mins by scintillation counting analysis in presence of gamma-33P-ATP; type: cell-free; method in brief: as §1
# [4] = Inhibition of Plasmodium knowlesi recombinant His6-tagged GSK-3 expressed in Escherichia coli using GS-1 peptide as substrate after 30 mins by scintillation counting analysis in presence of gamma-33P-ATP
# Method in brief: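 P. knowlesi GSK3 gene in pBAD-Thio-TOPO, expressed in E. coli TOP10 (ampicillin, 37 °C, 0.02% arabinose for 4 h), Ni-NTA purified. Radiometric assay: 40 μM GS-1 peptide in buffer A pH 7.5 (MgCl2, EGTA, DTT, heparin, BSA) with 15 μM γ-33P-ATP, 30 min at 30 °C. P81 filter binding, scintillation counting. IC50 from triplicate dose-response curves.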
# [5] = Inhibition of Plasmodium falciparum recombinant His6-tagged GSK-3 expressed in Escherichia coli using GS-1 peptide as substrate after 30 mins by scintillation counting analysis in presence of gamma-33P-ATP; method in brief: as §1
# Plasmodium falciparum [6] = assay: Antiplasmodial activity against Plasmodium falciparum at 15 uM after 72 hrs by luciferase reporter gene assay; type: functional
# Method in brief: (§3)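 NF54:LUC P. falciparum erythrocytic stages (luciferase under hrp2 promoter) at 3% parasitemia, 25% hematocrit; compounds in RPMI-1640 with 1% DMSO, triplicate wells; untreated, DMSO-only and non-luciferase NF54 blank wells. […] Bright-Glo lysis, luminescence read.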
# [7] = target: Glycogen synthase kinase-3 (Sus scrofa, UniProt B2LUN4+I6LNT8); assay: Inhibition of pig GSK-3alpha/beta; method in brief: as §2
# [8] = Inhibition of Leishmania donovani GSK-3
# [9] = Inhibition of Trypanosoma brucei GSK-3
# [10] = Inhibition of Trypanosoma cruzi GSK-3
# [11] = Inhibition of Cryptosporidium parvum recombinant His6-tagged GSK-3 expressed in Escherichia coli using GS-1 peptide as substrate after 30 mins by scintillation counting analysis in presence of gamma-33P-ATP; method in brief: as §1
# [12] = target: Glycogen synthase kinase-3 beta (Homo sapiens, UniProt P49841); assay: Inhibition of human Nt-GST-tagged GSK-3beta
# Glycogen synthase kinase-3 beta, sequence (P49841 whole entry, canonical isoform): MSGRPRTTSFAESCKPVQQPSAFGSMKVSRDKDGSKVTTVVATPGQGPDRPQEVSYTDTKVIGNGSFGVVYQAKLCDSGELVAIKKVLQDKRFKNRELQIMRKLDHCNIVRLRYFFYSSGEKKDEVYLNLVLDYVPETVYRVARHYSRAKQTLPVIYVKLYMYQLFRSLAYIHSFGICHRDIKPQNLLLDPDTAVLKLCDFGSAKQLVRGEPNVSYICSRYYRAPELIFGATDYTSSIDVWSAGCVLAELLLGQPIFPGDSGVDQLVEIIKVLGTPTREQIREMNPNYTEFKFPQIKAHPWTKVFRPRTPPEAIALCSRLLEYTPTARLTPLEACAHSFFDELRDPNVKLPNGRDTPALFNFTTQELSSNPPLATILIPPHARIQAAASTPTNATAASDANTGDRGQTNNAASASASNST
# Method in brief: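 Recombinant human GSK-3 isoform assayed radiometrically: 40 μM GS-1 peptide in buffer A pH 7.5 with 15 μM γ-33P-ATP, 30 min at 30 °C. Read-out by P81 filter binding and scintillation. IC50 from triplicate dose-response curves; top inhibitor concentration 10, 25 or 100 μM.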
# Plasmodium falciparum [13] = assay: Antiplasmodial activity against Plasmodium falciparum after 72 hrs by luciferase reporter gene assay; type: functional, organism-based; conditions: 48 h; method in brief: as §3
# [14] = in the assay text read “48 hrs” for “72 hrs”
IC50 [1] [µM],IC50 [2] [µM],SMILES,also measured
> 10,> 10,COc1ccccc1-c1c(C#N)c(N)nc2sc(C(=O)c3ccc(C)cc3)c(N)c12,–
10,> 100,N#Cc1c(N)nc2sc(C(=O)c3cccc(Cl)c3)c(N)c2c1-c1ccccc1F,–
0.13,0.4,N#Cc1sc2nc(N)c(C#N)c(-c3ccccc3Cl)c2c1N,–
> 10,> 10,COc1ccccc1-c1c(C#N)c(N)nc2sc(C(=O)c3ccc(C(F)(F)F)cc3)c(N)c12,–
> 10,> 10,N#Cc1c(N)nc2sc(C(=O)Nc3ccc(Cl)cc3)c(N)c2c1-c1ccccc1Br,–
> 100,> 100,N#Cc1c(N)nc2sc(C(=O)c3ccc(Cl)cc3)c(N)c2c1-c1ccccc1,–
> 10,> 10,COc1ccccc1-c1c(C#N)c(N)nc2sc(C#N)c(N)c12,–
1.7,> 10,COc1ccc(C(=O)c2sc3nc(N)c(C#N)c(-c4ccccc4I)c3c2N)cc1,–
0.91,> 10,N#Cc1c(N)nc2sc(C(=O)c3cccc(Cl)c3)c(N)c2c1-c1ccccc1I,IC50 [3]: > 100 µM; IC50 [4]: 2.75 µM; IC50 [5]: 0.91 µM; inhibition at 15 µM (Plasmodium falciparum [6]): 65.4%; IC50 [7]: > 100 µM; IC50 [8]: 70 µM; IC50 [9]: > 100 µM; IC50 [10]: > 100 µM; IC50 [11]: > 100 µM
0.5,> 10,N#Cc1cccc(C(=O)c2sc3nc(N)c(C#N)c(-c4ccccc4Cl)c3c2N)c1,IC50 [3]: > 100 µM; IC50 [4]: 6.5 µM; IC50 [5]: 0.5 µM; inhibition at 15 µM (Plasmodium falciparum [6]): 30.3%; IC50 [7]: > 100 µM; IC50 [8]: 100 µM; IC50 [9]: > 100 µM; IC50 [10]: > 100 µM; IC50 [11]: > 100 µM
> 10,> 10,N#Cc1c(N)nc2sc(C(=O)c3ccccc3Cl)c(N)c2c1-c1ccccc1I,–
> 10,> 10,CCOc1ccccc1-c1c(C#N)c(N)nc2sc(C(=O)c3ccc(Cl)cc3)c(N)c12,–
–,–,N#Cc1c(N)nc2sc(C(=O)c3ccc(Cl)cc3)c(N)c2c1-c1ccccc1I,IC50 [3]: > 100 µM; IC50 [4]: 15.5 µM; IC50 [5]: 1.61 µM; IC50 [12]: > 100 µM; IC50 [7]: > 100 µM; IC50 [8]: 80 µM; IC50 [9]: > 100 µM; IC50 [10]: > 100 µM; IC50 [11]: > 100 µM
1.1,> 10,N#Cc1c(N)nc2sc(C(=O)c3ccccc3)c(N)c2c1-c1ccccc1Br,–
3.8,> 10,N#Cc1c(N)nc2sc(C(=O)c3ccc(Cl)c(Cl)c3)c(N)c2c1-c1ccccc1Br,–
0.61,> 10,N#Cc1c(N)nc2sc(C(=O)c3cccc(Cl)c3)c(N)c2c1-c1ccccc1Br,IC50 [3]: > 100 µM; IC50 [4]: 1.45 µM; IC50 [5]: 0.61 µM; inhibition at 15 µM (Plasmodium falciparum [6]): 77.1%; IC50 [7]: > 100 µM; IC50 [8]: 44 µM; IC50 [9]: > 100 µM; IC50 [10]: > 100 µM; IC50 [11]: > 100 µM
> 10,> 10,Nc1c(C(=O)c2ccccc2)sc2nc3c(c(-c4ccccc4I)c12)CCCC3,–
6,> 100,COc1ccccc1-c1c(C#N)c(N)nc2sc(C(=O)c3ccccc3)c(N)c12,IC50 [3]: > 100 µM; IC50 [4]: 95 µM; IC50 [5]: 6 µM; IC50 [12]: > 100 µM; IC50 [7]: > 100 µM; IC50 [8]: 80 µM; IC50 [9]: > 100 µM; IC50 [10]: > 100 µM; IC50 [11]: > 100 µM
> 10,> 10,COc1ccccc1-c1c(C#N)c(N)nc2sc(C(=O)c3ccccc3Cl)c(N)c12,–
2.7,> 10,N#Cc1c(N)nc2sc(C(=O)c3ccc(Cl)c(Cl)c3)c(N)c2c1-c1ccccc1Cl,EC50 (Plasmodium falciparum [13]; [14]): 3.7 µM; inhibition at 15 µM (Plasmodium falciparum [6]): 100%
3.2,> 10,Cc1ccc(C(=O)c2sc3nc(N)c(C#N)c(-c4ccccc4I)c3c2N)cc1,–
> 10,> 10,N#Cc1c(N)nc2sc(C(=O)c3ccc(C(F)(F)F)cc3)c(N)c2c1-c1ccccc1I,–

IC50 [1] [µM],IC50 [2] [µM],SMILES,also measured
> 10,> 10,N#Cc1sc2nc(N)c(C#N)c(-c3ccccc3I)c2c1N,–
0.8,1.3,N#Cc1sc2nc(N)c(C#N)c(-c3ccccc3Br)c2c1N,–
2.2,> 10,N#Cc1c(N)nc2sc(C(=O)c3cccc(C(F)(F)F)c3)c(N)c2c1-c1ccccc1Cl,EC50 (Plasmodium falciparum [13]; [14]): 5.6 µM; inhibition at 15 µM (Plasmodium falciparum [6]): 100%
> 10,> 10,COc1ccc(C(=O)c2sc3nc(N)c(C#N)c(-c4ccccc4OC)c3c2N)cc1,–
0.51,2,Cc1ccccc1-c1c(C#N)c(N)nc2sc(C#N)c(N)c12,–
> 100,> 100,N#Cc1c(N)nc2sc(C(=O)c3ccc(Cl)cc3)c(N)c2c1-c1ccccc1Br,–
8.5,> 10,COc1ccccc1-c1c(C#N)c(N)nc2sc(C(=O)c3cccc(Cl)c3)c(N)c12,–
0.18,2.3,N#Cc1sc2nc(N)c(C#N)c(-c3cccs3)c2c1N,–
> 10,> 10,COc1ccccc1-c1c(C#N)c(N)nc2sc(C(=O)c3ccc(Cl)cc3)c(N)c12,–
1.6,3.5,N#Cc1sc2nc(N)c(C#N)c(-c3c[nH]c4ccccc34)c2c1N,–
> 10,> 10,COc1ccccc1-c1c(C#N)c(N)nc2sc(C(=O)c3ccc(C#N)cc3)c(N)c12,–
2.4,> 10,N#Cc1c(N)nc2sc(C(=O)c3ccccc3)c(N)c2c1-c1ccccc1I,–
1.7,> 10,COc1cccc(C(=O)c2sc3nc(N)c(C#N)c(-c4ccccc4Cl)c3c2N)c1,inhibition at 15 µM (Plasmodium falciparum [6]): 63.5%
0.91,> 10,N#Cc1c(N)nc2sc(C(=O)c3cccc(Br)c3)c(N)c2c1-c1ccccc1Cl,EC50 (Plasmodium falciparum [13]; in the assay text read “after 48 hrs” for “after 72 hrs”): 7.5 µM; inhibition at 15 µM (Plasmodium falciparum [6]): 100%
> 100,> 100,N#Cc1c(N)nc2sc(C(=O)c3cccc(F)c3)c(N)c2c1-c1ccccc1Cl,–
> 10,> 10,CCOc1ccccc1-c1c(C#N)c(N)nc2sc(C#N)c(N)c12,–
> 10,> 10,N#Cc1c(N)nc2sc(C(=O)c3cccc(Cl)c3)c(N)c2c1-c1cccs1,–
> 10,> 10,N#Cc1c(N)nc2sc(C(=O)Nc3ccc(Cl)cc3)c(N)c2c1-c1ccccc1Cl,–
> 10,> 10,Nc1c(C(=O)c2ccc(Cl)cc2)sc2nc3c(c(-c4ccccc4I)c12)CCCC3,–
> 10,> 10,N#Cc1c(N)nc2sc(C(=O)Nc3ccc(Cl)cc3)c(N)c2c1-c1ccccc1I,–
70,> 100,N#Cc1c(N)nc2sc(C(=O)c3ccc(Cl)c(Cl)c3)c(N)c2c1-c1ccccc1I,–
